Screening results from PubChem BioAssay.
The entries come from a sample that favours hits as a whole.
IDH1 R132H inh – IDH1 R132H (human) inhibition; O75874; IDH1 R132H reductase, diaphorase/resazurin fluorescence, 60 min; inhibition, % at 10 µM; actives 0.18% (n = 70,000); AID 624101; in the data active = inhibition above about 34%; inconclusive = no clear call, values can overlap the other calls; inactive = below about 11%;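 note: 0% = DMSO and 100% = no enzyme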
Target sequence (O75874 whole entry R132H): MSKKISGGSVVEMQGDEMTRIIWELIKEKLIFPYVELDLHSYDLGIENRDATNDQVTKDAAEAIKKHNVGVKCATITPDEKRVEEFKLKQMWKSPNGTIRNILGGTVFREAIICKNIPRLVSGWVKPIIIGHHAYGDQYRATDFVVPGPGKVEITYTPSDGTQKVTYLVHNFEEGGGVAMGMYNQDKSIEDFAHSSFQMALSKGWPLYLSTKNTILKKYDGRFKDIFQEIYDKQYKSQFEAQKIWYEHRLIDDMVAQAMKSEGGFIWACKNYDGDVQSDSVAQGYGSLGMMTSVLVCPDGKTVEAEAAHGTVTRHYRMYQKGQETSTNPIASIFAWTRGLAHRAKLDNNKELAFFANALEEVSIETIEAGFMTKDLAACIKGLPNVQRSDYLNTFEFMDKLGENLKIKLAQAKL
KDM4C inh – KDM4C (human) demethylase inhibition; actives 0.15% (n = 96,000); GST-KDM4C 2-372, H3K9me3 peptide, LANCE TR-FRET; Q9H3R0; inhibition, % at 12.5 µM;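 active = mean replicate inhibition above about 25%, with at least 55% of replicates also reaching it, limit read from the data, passing the limit was not always enough; inconclusive = only one of those two conditions met; inactive = neither condition met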
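Material: N-terminal GST-fused human GASC-1 (KDM4C) fragment, residues 2-372. Input: 10 nM enzyme. Incubation: enzyme reaction 30 min, then detection 60 min, both room temperature. Doses: one test concentration per compound. Read-out basis: inhibition from TR-FRET ratio decrease. Detection: LANCE TR-FRET, excitation 340 nm, emissions 618 and 671 nm.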
T cruzi growth-1 – T. cruzi proliferation inhibition; inhibition, % at 8.34 µM; AID 624255; T. cruzi beta-gal in NIH3T3, GalScreen luminescence, 90 h; actives 5.9% (n = 77,000);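 active = mean inhibition above about 93%, with at least 55% of replicates each passing it, limit read from the data, passing the limit was not always enough; inconclusive = only one of those two conditions holds; inactive = neither condition holds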
T cruzi growth-2 – blocks T. cruzi growth in NIH3T3 host cells. shares compounds with T cruzi growth-1. T. cruzi beta-gal in NIH3T3, GalScreen luminescence, 90 h. inhibition, % at 8.35 µM. actives 72% (n = 5,600). AID 651739;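 active = mean replicate inhibition above about 95% and at least 55% of replicates individually reaching it, limit read from the data; inconclusive = only one of the two criteria is met; inactive = neither criterion is met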
T cruzi growth-3 – inhibitors of T. cruzi proliferation; shares compounds with T cruzi growth-1; T. cruzi beta-gal in NIH3T3, GalScreen luminescence, 90 h; inhibition, % at 2.09 µM; actives 21% (n = 5,600); AID 651740;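 active = mean inhibition above about 95%, with at least 55% of replicates also reaching it, limit read from the data; inconclusive = meets just one of the two conditions; inactive = meets neither condition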;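 note: plate controls were neutral control median for no effect and positive control median for full effect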
3T3 cytotox – kills mouse NIH/3T3 fibroblasts; cytotoxicity (signal decrease), % at 8.35 µM; shares compounds with T cruzi growth-1; actives 14% (n = 5,600); NIH/3T3 viability, CellTiter-Glo ATP luminescence, 90 h;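 active = mean signal decrease across replicates above about 35% based on untreated-well scatter, with enough replicates individually passing, limit read from the data; inconclusive = no rule stated though some were filed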;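 note: 0% = median of neutral control wells and 100% = median of positive control wells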
NIH3T3 tox 2 – NIH/3T3 (mouse) viability loss; shares compounds with T cruzi growth-1; NIH/3T3 viability, CellTiter-Glo ATP luminescence, 90 h; inhibition, % at 24.9 µM; actives 56% (n = 5,600); AID 651744;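 active = mean loss of cell viability signal at or above a set limit, and enough replicates individually reaching it; inconclusive = meets only the mean limit or only the replicate share; inactive = meets neither condition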;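 note: 0% = median of neutral control wells and 100% = median of positive control wells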
* marks the source's active call; other numbers are inactive results; ? = inconclusive; / = not tested or not shown.

SMILES | IDH1 R132H inh | KDM4C inh | T cruzi growth-1 | T cruzi growth-2 | T cruzi growth-3 | 3T3 cytotox | NIH3T3 tox 2
C[C@@H]1CN([C@H](C)CO)C(=O)c2cc(NS(=O)(=O)c3cccs3)ccc2O[C@@H](C)CCCCO[C@H]1CN(C)Cc1ccc(Cl)c(Cl)c1 | / | 1 | 125* | 83 | 115* | 61* | 106*
C[C@H](CO)N1C[C@H](C)[C@H](CN(C)S(=O)(=O)c2cn(C)cn2)Oc2cc(C#Cc3ccccc3)ccc2S1(=O)=O | 0 | 1 | 54 | / | / | / | /
CC(C(=O)Nc1ccc(F)c(F)c1)N(c1ccc(Cl)cc1)S(C)(=O)=O (stereo not given) | 3 | / | / | / | / | / | /
O=C(C[C@H]1CC[C@@H]2[C@H](COC[C@H](O)CN2Cc2cccc(C(F)(F)F)c2)O1)NCc1ccc(Cl)cc1 | / | 2 | 144* | 103* | 7 | 13 | 99*
CC(C)(C)OC(=O)NC/C=N/NC(=O)c1ccccn1 | 2 | / | / | / | / | / | /
COCC#Cc1ccc([C@H]2[C@@H](CO)N3CCCCN(Cc4cccnc4)C[C@@H]23)cc1 | / | -1 | 101* | 88 | 81 | -17 | 4
CC(C)C#Cc1ccc([C@H]2[C@@H](CO)N3CCCCN(C(=O)c4ccc(F)cc4)C[C@@H]23)cc1 | / | -2 | 84 | / | / | / | /
C[C@H](CO)N1C[C@H](C)[C@@H](CN(C)C(=O)C2CCCCC2)OCCCC[C@H](C)Oc2ccc(NS(C)(=O)=O)cc2C1=O | / | 0 | 52 | / | / | / | /
CC=Cc1ccc2n(c1=O)C[C@H]1[C@H](CO)[C@@H](C(=O)N3CCc4ccccc4C3)[C@@H]2N1CCC (mixture of isomers) | / | 0 | 103* | 77 | 6 | -20 | 12
C[C@H]1CN([C@@H](C)CO)S(=O)(=O)c2ccc(C#CCN(C)C)cc2O[C@@H]1CN(C)Cc1ccccc1 | 1 | 5 | 108* | 105* | 93 | 31 | 105*
COc1ccccc1-c1ccc2c(c1)[C@H]1[C@H](CCN1C(=O)C1CCOCC1)[C@@H](CO)N2 | / | 0 | 100* | 106* | 88 | -5 | -29
COc1ccc(NC(=O)Nc2ccc3c(c2)C(=O)N([C@H](C)CO)C[C@H](C)[C@@H](CN(C)Cc2ccc4c(c2)OCO4)OCCCC[C@@H](C)O3)cc1 | -2 | 0 | 54 | / | / | / | /
O=C(OCc1cccc(C(=O)c2ccccc2)c1)c1ccc(NC(=O)c2ccco2)cc1 | 0 | / | / | / | / | / | /
C[C@H](CO)N1C[C@H](C)[C@H](CN(C)Cc2ccc(-c3ccccc3)cc2)Oc2c(NC(=O)c3ccncc3)cccc2C1=O | -10 | -1 | 99* | 105* | ? | 56* | 47*
N#CCCSc1nnc(-c2ccncc2)n1Cc1ccccc1 | 2 | / | / | / | / | / | /
COC(=O)c1c(-c2ccccc2)csc1NC(=O)c1cc2cccc(OC)c2oc1=O | 0 | / | / | / | / | / | /
Cn1nnnc1SCC(=O)Nc1cccc(C(=O)O)c1 | 0 | / | / | / | / | / | /
O=C(CCCCCCC(=O)N/N=C/c1cccnc1)NO | 0 | / | / | / | / | / | /
COc1ccc(CN(C)C[C@H]2OCCCC[C@@H](C)Oc3ccc(NC(=O)Nc4ccc5c(c4)OCO5)cc3C(=O)N([C@@H](C)CO)C[C@@H]2C)cc1 | 2 | 2 | 94 | / | / | / | /
C/C=C/c1ccc([C@H]2[C@H](CO)N(c3nc(CC)cs3)[C@H]2CNC(C)C)cc1 | / | 0 | 90 | / | / | / | /
Cc1ccccc1-c1ccc2c(c1)O[C@H](CN(C)C(=O)Nc1ccccc1)[C@@H](C)CN([C@H](C)CO)S2(=O)=O | 0 | -1 | ? | 79 | -9 | 18 | 28*
COc1ccc(C(=O)NC(c2c(C)[nH]n(-c3ccccc3)c2=O)(C(F)(F)F)C(F)(F)F)cc1 | 0 | / | / | / | / | / | /
C[C@@H]1CCCCO[C@H](CN(C)Cc2ccc(C(=O)O)cc2)[C@H](C)CN([C@H](C)CO)C(=O)c2cc(NC(=O)Nc3cccc4ccccc34)ccc2O1 | -7 | 0 | 22 | / | / | / | /
COc1cccc2cc(C(=O)N3CCN(CCN4C(=O)c5cccc6cccc(c56)C4=O)CC3)c(=O)oc12 | -1 | / | / | / | / | / | /
C[C@@H]1CN([C@@H](C)CO)S(=O)(=O)c2ccc(-c3ccccc3)cc2O[C@@H]1CN(C)Cc1cccc(F)c1 | / | 2 | 123* | 92 | 112* | 14 | 107*
SMILES | IDH1 R132H inh | KDM4C inh | T cruzi growth-1 | T cruzi growth-2 | T cruzi growth-3 | 3T3 cytotox | NIH3T3 tox 2
Cc1ccc(S(=O)(=O)NCC[C@@H]2CC[C@H](NC(=O)c3cccc(F)c3)[C@H](CO)O2)cc1 | 0 | 1 | -55 | / | / | / | /
CCC(=O)Nc1ccc(S(=O)(=O)Nc2nccc(/C=C/c3ccccc3Cl)n2)cc1 | 0 | / | / | / | / | / | /
C[C@@H]1CCCCO[C@H](CN(C)Cc2ccc3c(c2)OCO3)[C@@H](C)CN([C@H](C)CO)C(=O)c2cc(NC(=O)Nc3ccc(F)cc3)ccc2O1 | / | -1 | 98* | 112* | -2 | -5 | 9
CCS(=O)(=O)Nc1ccc2c(c1)C(=O)N(C)[C@@H]1CC[C@@H](CC(=O)N[C@H]3CCN(Cc4ccccc4)C3)O[C@@H]1CO2 | / | -1 | -17 | / | / | / | /
C[C@H]1CCCCO[C@@H](CN(C)Cc2ccccc2)[C@@H](C)CN([C@@H](C)CO)C(=O)c2cc(NC(=O)NC3CCCCC3)ccc2O1 | 5 | 2 | -116 | / | / | / | /
CC(C)CC#Cc1ccc2c(c1)O[C@@H](CN(C)CC1CC1)[C@@H](C)CN([C@@H](C)CO)S2(=O)=O | -1 | -1 | 111* | 110* | 89 | 21 | 103*
C[C@H](CO)N1C[C@H](C)[C@@H](CN(C)C(=O)C2CCC2)Oc2cc(C#CCN(C)C)ccc2S1(=O)=O | 1 | 2 | 106* | 99* | 93 | 19 | 8
O=S(=O)(c1ccc(F)cc1)N1C[C@@H]2[C@H](c3ccccc31)[C@@H](CO)N2Cc1ccc2c(c1)OCO2 | / | 1 | 77 | / | / | / | /
COCC(=O)N1CC[C@@H]2[C@H]1c1cc(-c3cccc(OC)c3)ccc1N(C)[C@H]2CO | / | 3 | 96* | 103* | 106* | -24 | -38
C[C@H]1CN([C@@H](C)CO)S(=O)(=O)c2ccc(C#CC3CC3)cc2O[C@H]1CN(C)C(=O)Nc1cc(F)ccc1F | 0 | -2 | 121* | 108* | 83 | 17 | 12
COc1ccccc1-n1nnnc1SCC(=O)Nc1ccc(Br)cc1 | 0 | / | / | / | / | / | /
COc1ccc(N(CC(=O)Nc2cccc(Br)c2)S(C)(=O)=O)cc1 | 0 | / | / | / | / | / | /
C[C@@H]1CCCCO[C@H](CN(C)Cc2ccncc2)[C@H](C)CN([C@@H](C)CO)C(=O)c2cc(NS(=O)(=O)c3cccs3)ccc2O1 | 12 | 0 | 17 | / | / | / | /
N#C[C@H]1[C@@H](c2ccc(C#CC3CC3)cc2)[C@H](CO)N1S(=O)(=O)c1ccccc1 | / | 0 | 101* | 98* | 113* | ? | 53*
C[C@H](CO)N1C[C@H](C)[C@H](CN(C)Cc2ccccn2)Oc2cc(-c3ccncc3)ccc2S1(=O)=O | 7 | -1 | 106* | 89 | 84 | 10 | 28
